Source: ChEMBL document CHEMBL1129636 (J Med Chem, 1996)

Columns and labels:
[1] = molecular target: T1, Glutamate receptor ionotropic, kainate 2 (Homo sapiens, UniProt Q13002); assay: Electrophysiological activity at 10 uM domoate from HEK293 cells transfected with Ionotropic glutamate receptor kainate 2; assay type: functional, cell-based
In short: (§1)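 Whole-cell voltage clamp (tight-seal patch clamp) of HEK293 line EAA4-9 stably expressing human GluR6, with cells plated on glass coverslips. Bath: NaCl 138, CaCl2 5, MgCl2 1, KCl 5, HEPES 10, glucose 10 mM, pH 7.4. Pipette: KCl 140, MgCl2 1, HEPES 10, EGTA 0.1 mM, pH 7.2. Test agonist at 1, 10 or 30 uM by bath perfusion with 2.5 uM concanavalin A. Inward current expressed as percent of the response to 1 uM domoate.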

[2] = molecular target: T1, Glutamate receptor ionotropic, kainate 2; assay: Inhibition of [3H]kainate binding at ionotropic glutamate receptor kainate 2
In short: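 Frozen EAA4-9 cells (HEK293 stably expressing human GluR6) lysed in ice-cold water and pelleted at 50000g. Membranes washed in 50 mM Tris-HCl, pH 7.5 at 5 °C, to remove glutamate. Nonspecific binding defined with 1 mM L-glutamate, and bound ligand separated by centrifugation. Ki reported.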

[3] = molecular target: T1, Glutamate receptor ionotropic, kainate 2; assay: Electrophysiological activity at 30 uM domoate from HEK293 cells transfected with ionotropic glutamate receptor kainate 2; assay type: functional, cell-based; in short: as §1
[4] = molecular target: T1, Glutamate receptor ionotropic, kainate 2; assay: Electrophysiological activity at 1 uM domoate from HEK293 cells transfected with ionotropic glutamate receptor kainate 2; assay type: functional, cell-based; in short: as §1
[5] = molecular target: Glutamate receptor ionotropic, kainate 2 (Rattus norvegicus, UniProt P42260); assay: Inhibition of [3H]kainate binding at rat forebrain ionotropic glutamate receptor kainate 2
Sequence of Glutamate receptor ionotropic, kainate 2 (Rattus norvegicus, UniProt P42260) (P42260 whole entry): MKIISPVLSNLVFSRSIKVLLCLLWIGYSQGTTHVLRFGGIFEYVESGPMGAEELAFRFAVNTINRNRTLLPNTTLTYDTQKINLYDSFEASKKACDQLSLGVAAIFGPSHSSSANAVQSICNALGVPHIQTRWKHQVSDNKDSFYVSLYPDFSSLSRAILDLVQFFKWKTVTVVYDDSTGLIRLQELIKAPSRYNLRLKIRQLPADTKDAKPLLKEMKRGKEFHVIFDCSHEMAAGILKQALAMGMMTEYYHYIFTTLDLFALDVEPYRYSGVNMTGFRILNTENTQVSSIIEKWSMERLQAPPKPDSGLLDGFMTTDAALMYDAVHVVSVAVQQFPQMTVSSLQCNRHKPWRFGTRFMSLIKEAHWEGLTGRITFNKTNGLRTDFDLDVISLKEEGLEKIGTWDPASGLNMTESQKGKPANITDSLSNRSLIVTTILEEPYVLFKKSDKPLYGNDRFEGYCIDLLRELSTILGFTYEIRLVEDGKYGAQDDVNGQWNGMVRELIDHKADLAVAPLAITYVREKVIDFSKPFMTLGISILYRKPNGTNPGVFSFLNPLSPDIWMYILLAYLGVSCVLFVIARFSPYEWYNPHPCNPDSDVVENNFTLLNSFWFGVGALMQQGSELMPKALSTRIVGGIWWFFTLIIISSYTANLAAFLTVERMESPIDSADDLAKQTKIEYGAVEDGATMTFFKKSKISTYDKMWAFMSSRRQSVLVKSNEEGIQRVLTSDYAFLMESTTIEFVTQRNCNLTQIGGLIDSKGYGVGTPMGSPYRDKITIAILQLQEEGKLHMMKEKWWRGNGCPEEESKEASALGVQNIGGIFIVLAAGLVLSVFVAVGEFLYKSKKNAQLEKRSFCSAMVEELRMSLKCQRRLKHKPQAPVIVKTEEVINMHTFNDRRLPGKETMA

T1 sequence (Q13002 whole entry, the tested form may be a part): as the sequence (P42260 whole entry) above, with S5F, V7I, L11P, S14R, S16T, I17V, V19L, V494A counted along it

`C=C(c1ccc(F)cc1)[C@H]1CN[C@H](C(=O)O)[C@H]1CC(=O)O` gave a Response [1] of 76%, a Ki [2] of 0.0384 µM and a Response [3] of 78%. It also gave a Response [4] of 43% and a Ki [5] of 0.0027 µM.
For `C=C(c1ccc(Oc2ccccc2)cc1)[C@H]1CN[C@H](C(=O)O)[C@H]1CC(=O)O`, the Response [1] was 59%, the Ki [2] was 0.21 µM and the Response [3] was 62%. It also gave a Response [4] of 15% and a Ki [5] of 0.0119 µM.
`C=C(c1ccc(CCC)cc1)[C@H]1CN[C@H](C(=O)O)[C@H]1CC(=O)O` gave a Response [1] of 54%, a Ki [2] of 0.147 µM and a Response [3] of 66%. The Response [4] was 24% and the Ki [5] was 0.0036 µM.
Work on `C=C(c1ccc(CCCC)cc1)[C@H]1CN[C@H](C(=O)O)[C@H]1CC(=O)O` yielded a Response [1] of 57%, a Ki [2] of 0.146 µM and a Response [3] of 63%. The Response [4] was 11% and the Ki [5] was 0.0048 µM.
`C=C(c1cccc(C)c1)[C@H]1CN[C@H](C(=O)O)[C@H]1CC(=O)O` was tested, and the Response [1] was 75%, the Ki [2] was 0.123 µM and the Response [3] was 74%. It also gave a Response [4] of 29% and a Ki [5] of 0.0022 µM.
`C=C(c1cccc(-c2ccccc2)c1)[C@H]1CN[C@H](C(=O)O)[C@H]1CC(=O)O` was tested, and the Response [1] was 98%, the Ki [2] was 0.0906 µM and the Response [3] was 103%. The Response [4] was 65% and the Ki [5] was 0.0021 µM.
For `C=C(c1ccc(CC)cc1)[C@H]1CN[C@H](C(=O)O)[C@H]1CC(=O)O`, the Response [1] was 63%, the Ki [2] was 0.0822 µM and the Response [3] was 73%. For the same compound, the Response [4] was 22% and the Ki [5] was 0.0077 µM.
`C=C(c1ccc(OCCCC)cc1)[C@H]1CN[C@H](C(=O)O)[C@H]1CC(=O)O` gave a Response [1] of 86%, a Ki [2] of 0.147 µM and a Response [3] of 99%. The Response [4] was 33% and the Ki [5] was 0.0028 µM.
For `C=C(c1cc(C)cc(C)c1)[C@H]1CN[C@H](C(=O)O)[C@H]1CC(=O)O`, the Response [1] was 73%, the Ki [2] was 0.169 µM and the Response [3] was 108%. The Response [4] was 23% and the Ki [5] was 0.0095 µM.
In the case of `C=C(c1cccc(OCCC(c2ccccc2)c2ccccc2)c1)[C@@H]1CN[C@H](C(=O)O)[C@H]1CC(=O)O`, the Response [1] is reported as 0%, the Ki [2] is reported as over 10 µM and the Response [3] is reported as 0%. The Response [4] was 0% and the Ki [5] was 3 µM.
`C=C(c1cccc(-c2ccccc2)c1)[C@@H]1CN[C@H](C(=O)O)[C@H]1CC(=O)O` was tested, and the Response [1] was 0%, the Ki [2] was 3.11 µM and the Response [3] was 0%. It also gave a Response [4] of 0%.
In the case of `C=C(c1ccc(OCCCCCc2ccccc2)cc1)[C@H]1CN[C@H](C(=O)O)[C@H]1CC(=O)O`, the Response [1] is reported as 13%, the Ki [2] is reported as 1.3 µM and the Response [3] is reported as 27%. For the same compound, the Response [4] was 0% and the Ki [5] was 0.126 µM.
With `C=C(c1cccc(OCCCC)c1)[C@H]1CN[C@H](C(=O)O)[C@H]1CC(=O)O` the Response [1] was 8%, the Ki [2] was 0.275 µM and the Response [3] was 40%. For the same compound, the Response [4] was 5% and the Ki [5] was 0.0233 µM.
`C=C(c1ccc(OC)cc1)[C@H]1CN[C@H](C(=O)O)[C@H]1CC(=O)O` showed a Response [1] of 76%, a Ki [2] of 0.0574 µM and a Response [3] of 82%. The Response [4] was 37% and the Ki [5] was 0.0039 µM.
Work on `C=C(c1ccccc1)[C@H]1CN[C@H](C(=O)O)[C@H]1CC(=O)O` yielded a Response [1] of 81%, a Ki [2] of 0.0298 µM and a Response [3] of 80%. The Response [4] was 48% and the Ki [5] was 0.0016 µM.
For `C=C(c1ccc(OCCc2ccccc2)cc1)[C@H]1CN[C@H](C(=O)O)[C@H]1CC(=O)O`, the Response [1] was 52%, the Ki [2] was 0.126 µM and the Response [3] was 66%. It also gave a Response [4] of 16% and a Ki [5] of 0.0062 µM.
`C=C(C)c1ccc(C(=C)[C@H]2CN[C@H](C(=O)O)[C@H]2CC(=O)O)cc1` was tested, and the Response [1] was 61%, the Ki [2] was 0.132 µM and the Response [3] was 66%. It also gave a Response [4] of 17% and a Ki [5] of 0.0036 µM.
With `C=C(C)c1ccc(C(=C)[C@@H]2CN[C@H](C(=O)O)[C@H]2CC(=O)O)cc1` the Ki [2] was 2.3 µM and the Ki [5] was 5.4 µM.
`C=C(c1ccc(-c2ccccc2)cc1)[C@H]1CN[C@H](C(=O)O)[C@H]1CC(=O)O` showed a Response [1] of 58%, a Ki [2] of 0.131 µM and a Response [3] of 66%. The Response [4] was 36% and the Ki [5] was 0.0091 µM.
For `C=C(c1cccc(OCCc2ccccc2)c1)[C@H]1CN[C@H](C(=O)O)[C@H]1CC(=O)O`, the Response [1] was 43%, the Ki [2] was 0.667 µM and the Response [3] was 70%. It also gave a Response [4] of 6% and a Ki [5] of 0.016 µM.
In the case of `C=C(c1cccc(OCCC(c2ccccc2)c2ccccc2)c1)[C@H]1CN[C@H](C(=O)O)[C@H]1CC(=O)O`, the Response [1] is reported as 6%, the Ki [2] is reported as 2.42 µM and the Response [3] is reported as 14%. The Response [4] was 3% and the Ki [5] was 0.21 µM.
In the case of `CC(c1cccc(-c2ccccc2)c1)[C@H]1CN[C@H](C(=O)O)[C@H]1CC(=O)O` (some centres undefined), the Response [1] is reported as 14%, the Ki [2] is reported as over 10 µM and the Response [3] is reported as 16%. For the same compound, the Response [4] was 12%.
`C=C(c1ccc(F)c(C)c1)[C@H]1CN[C@H](C(=O)O)[C@H]1CC(=O)O` gave a Response [1] of 76%, a Ki [2] of 0.0543 µM and a Response [3] of 100%. It also gave a Response [4] of 38% and a Ki [5] of 0.0019 µM.
`C=C(c1ccc(C)cc1)[C@H]1CN[C@H](C(=O)O)[C@H]1CC(=O)O` showed a Response [1] of 72%, a Ki [2] of 0.0411 µM and a Response [3] of 76%. It also gave a Response [4] of 61% and a Ki [5] of 0.0026 µM.
`C=C(c1ccc(C(C)(C)C)cc1)[C@H]1CN[C@H](C(=O)O)[C@H]1CC(=O)O` gave a Response [1] of 31%, a Ki [2] of 0.263 µM and a Response [3] of 46%. It also gave a Response [4] of 8% and a Ki [5] of 0.0185 µM.
`C=C(c1ccc(OCCCCC)c(C)c1)[C@H]1CN[C@H](C(=O)O)[C@H]1CC(=O)O` showed a Response [1] of 46%, a Ki [2] of 0.663 µM and a Response [3] of 58%. For the same compound, the Response [4] was 17%.
Work on `C=C(C)[C@H]1CN[C@H](C(=O)O)[C@H]1CC(=O)O` yielded a Response [1] of 85%, a Response [3] of 101% and a Response [4] of 39%.
Compound `C=C(c1ccc(Cl)cc1)[C@H]1CN[C@H](C(=O)O)[C@H]1CC(=O)O` has a Response [1] of 78%, a Ki [2] of 0.0317 µM and a Response [3] of 83%. The Response [4] was 52% and the Ki [5] was 0.0039 µM.
Work on `C=C(c1ccc(C)c(C)c1)[C@H]1CN[C@H](C(=O)O)[C@H]1CC(=O)O` yielded a Response [1] of 89%, a Ki [2] of 0.108 µM and a Response [3] of 98%. The Response [4] was 50% and the Ki [5] was 0.0023 µM.
For `C=C(c1ccccc1)[C@@H]1CN[C@H](C(=O)O)[C@H]1CC(=O)O`, the Response [1] was “Neurotoxic”, the Ki [2] was 6.97 µM and the Response [3] was “Neurotoxic”. For the same compound, the Response [4] was “Neurotoxic” and the Ki [5] was 0.23 µM.
`C=C(c1ccc(OCCc2ccccc2)c(OC)c1)[C@H]1CN[C@H](C(=O)O)[C@H]1CC(=O)O` showed a Response [1] of 20%, a Ki [2] of 1.28 µM and a Response [3] of 44%. The Response [4] was 2%.
For `CC(c1ccccc1)[C@H]1CN[C@H](C(=O)O)[C@H]1CC(=O)O` (some centres undefined), the Response [1] was 0%, the Ki [2] was over 10 µM and the Response [3] was 0%. The Response [4] was 0%.
`C=C(c1cccc(OC)c1)[C@H]1CN[C@H](C(=O)O)[C@H]1CC(=O)O` gave a Response [1] of 77%, a Ki [2] of 0.0935 µM and a Response [3] of 87%. The Response [4] was 46% and the Ki [5] was 0.0035 µM.
`C=C(c1ccc(OCCc2ccccc2)c(C)c1)[C@H]1CN[C@H](C(=O)O)[C@H]1CC(=O)O` gave a Response [1] of 64%, a Ki [2] of 0.129 µM and a Response [3] of 71%. It also gave a Response [4] of 12%.
For `C=C(CC)c1ccc(C(=C)[C@H]2CN[C@H](C(=O)O)[C@H]2CC(=O)O)cc1`, the Response [1] was 38%, the Ki [2] was 0.288 µM and the Response [3] was 52%. For the same compound, the Response [4] was 15% and the Ki [5] was 0.009 µM.
